Laboratory results published in ChEMBL document CHEMBL1154853, “New 1,3-oxazolo[4,5-c]quinoline derivatives: synthesis and evaluation of antibacterial and antituberculosis properties” (2010).
In brackets after ≈: the same amount, converted by molar mass. Several values for one entry are separate records, joined by “and”; a condition that tells them apart may be missing. Equal entries are not always repeated.

Assays:
Type in all cases: functional
Escherichia coli [1] = experiment: Antimicrobial activity against Escherichia coli […] after 16 to 18 hrs by serial dilution method
In short: (§1)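 Tube broth dilution: serial drug dilutions in Mueller Hinton broth, pH adjusted to 5.0 with phosphate buffer. A standardized bacterial suspension was inoculated and incubated 16-18 h at 37 °C. MIC was read as the lowest drug concentration with no visible growth. Ciprofloxacin served as the reference.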

Staphylococcus aureus [2] = experiment: Antimicrobial activity against Staphylococcus aureus […] at MIC after 3 to 4 days by disc diffusion method
[3] = system: Mycobacterium tuberculosis; experiment: Antitubercular activity against Mycobacterium tuberculosis H37Rv after 24 hrs by broth microdilution method
In short: (§2)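 M. tuberculosis H37Rv grown in Middlebrook 7H9 with 10% OADC, diluted to McFarland 1, 50 µl added to 150 µl fresh medium. Compounds from 2 mg/mL DMF stocks tested at 1, 10 and 100 µg/mL; DMF-only controls. 7 days at 37 °C, then 0.01% resazurin added with 24 h further incubation. MIC = lowest concentration preventing blue-to-pink change.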

Pseudomonas aeruginosa [4] = experiment: Antimicrobial activity against Pseudomonas aeruginosa ATTC 27853 at MIC after 3 to 4 days by disc diffusion method
Staphylococcus aureus [5] = experiment: Antimicrobial activity against Staphylococcus aureus […] after 16 to 18 hrs by serial dilution method; in short: as §1
[6] = system: Mycobacterium tuberculosis; experiment: Antitubercular activity against Mycobacterium tuberculosis H37Rv at MIC after 24 hrs by broth microdilution method; in short: as §2
Escherichia coli [7] = experiment: Antimicrobial activity against Escherichia coli […] at MIC after 3 to 4 days by disc diffusion method
Klebsiella pneumoniae [8] = experiment: Antimicrobial activity against Klebsiella pneumoniae after 16 to 18 hrs by serial dilution method; in short: as §1
Pseudomonas aeruginosa [9] = experiment: Antimicrobial activity against Pseudomonas aeruginosa ATTC 27853 after 16 to 18 hrs by serial dilution method; in short: as §1
Klebsiella pneumoniae [10] = experiment: Antimicrobial activity against Klebsiella pneumoniae at MIC after 3 to 4 days by disc diffusion method

SMILES	MIC (Escherichia coli [1]) [µg/mL]	diameter of the inhibition zone (DIZ) (Staphylococcus aureus [2])	MIC [3] [µg/mL]	diameter of the inhibition zone (DIZ) (Pseudomonas aeruginosa [4])	MIC (Staphylococcus aureus [5]) [µg/mL]	inhibition (INH) [6] [%]	diameter of the inhibition zone (DIZ) (Escherichia coli [7])	MIC (Klebsiella pneumoniae [8]) [µg/mL]	MIC (Pseudomonas aeruginosa [9]) [µg/mL]	diameter of the inhibition zone (DIZ) (Klebsiella pneumoniae [10])
COc1ccccc1NC(=O)Nc1c(-c2ccc(F)cc2)nc2ccccc2c1O	6.25 (≈ 15.5 µM)	17 mm	1 (≈ 2.48 µM)	16 mm	6.25 (≈ 15.5 µM)	99	21 mm	6.25 (≈ 15.5 µM)	6.25 (≈ 15.5 µM)	19 mm
O=C(O)c1cn(C2CC2)c2cc(N3CCNCC3)c(F)cc2c1=O [CIPROFLOXACIN]		26 mm and 24 mm		31 mm and 25 mm			28 mm and 29 mm	6.25 (≈ 18.9 µM)		25 mm and 22 mm
O=C(Nc1ccccc1)Nc1c(-c2cccc(F)c2)nc2ccccc2c1O	6.25 (≈ 16.7 µM)	17 mm	10 (≈ 26.8 µM)	18 mm	6.25 (≈ 16.7 µM)	95	20 mm	6.25 (≈ 16.7 µM)	6.25 (≈ 16.7 µM)	20 mm
COc1ccccc1NC(=O)Nc1c(-c2cccc(F)c2)nc2ccccc2c1O	6.25 (≈ 15.5 µM)	19 mm	1 (≈ 2.48 µM)	18 mm	6.25 (≈ 15.5 µM)	99	22 mm	6.25 (≈ 15.5 µM)	6.25 (≈ 15.5 µM)	19 mm
Fc1ccc(Nc2nc3c(-c4ccc(F)cc4)nc4ccccc4c3o2)cc1	6.25 (≈ 16.7 µM)	20 mm	1 (≈ 2.68 µM)	22 mm	6.25 (≈ 16.7 µM)	99	28 mm	6.25 (≈ 16.7 µM)	6.25 (≈ 16.7 µM)	20 mm
Fc1ccc(-c2nc3ccccc3c3oc(Nc4cccc(Cl)c4)nc23)cc1	6.25 (≈ 16 µM)	22 mm	1 (≈ 2.57 µM)	24 mm	6.25 (≈ 16 µM)	99	26 mm	6.25 (≈ 16 µM)	6.25 (≈ 16 µM)	21 mm
O=C(NCCc1ccccc1)Nc1c(-c2cccc(F)c2)nc2ccccc2c1O	50 (≈ 125 µM)	<10 mm	> 100	<10 mm	50 (≈ 125 µM)	0	<10 mm	50 (≈ 125 µM)	50 (≈ 125 µM)	<10 mm
CSc1ccc(Nc2nc3c(-c4cccc(F)c4)nc4ccccc4c3o2)cc1	6.25 (≈ 15.6 µM)	20 mm	10 (≈ 24.9 µM)	20 mm	6.25 (≈ 15.6 µM)	95	23 mm	6.25 (≈ 15.6 µM)	6.25 (≈ 15.6 µM)	22 mm
CCCCCNC(=O)Nc1c(-c2cccc(F)c2)nc2ccccc2c1O	6.25 (≈ 17 µM)	12 mm	> 100	11 mm	12.5 (≈ 34 µM)	0	22 mm	12.5 (≈ 34 µM)	12.5 (≈ 34 µM)	12 mm
O=C(NCc1ccccc1)Nc1c(-c2cccc(F)c2)nc2ccccc2c1O	6.25 (≈ 16.1 µM)	18 mm	10 (≈ 25.8 µM)	20 mm	6.25 (≈ 16.1 µM)	95	21 mm	6.25 (≈ 16.1 µM)	6.25 (≈ 16.1 µM)	18 mm
O=C(NCc1ccccc1)Nc1c(-c2ccc(F)cc2)nc2ccccc2c1O	50 (≈ 129 µM)	16 mm	10 (≈ 25.8 µM)	<10 mm	6.25 (≈ 16.1 µM)	95	<10 mm	50 (≈ 129 µM)	50 (≈ 129 µM)	<10 mm
Cc1cc(C)cc(NC(=O)Nc2c(-c3ccc(F)cc3)nc3ccccc3c2O)c1	50 (≈ 125 µM)	<10 mm	> 100	<10 mm	50 (≈ 125 µM)	0	<10 mm	50 (≈ 125 µM)	50 (≈ 125 µM)	<10 mm
COc1ccccc1Nc1nc2c(-c3cccc(F)c3)nc3ccccc3c2o1	6.25 (≈ 16.2 µM)	21 mm	1 (≈ 2.59 µM)	21 mm	6.25 (≈ 16.2 µM)	99	24 mm	6.25 (≈ 16.2 µM)	6.25 (≈ 16.2 µM)	21 mm
CSc1ccc(NC(=O)Nc2c(-c3cccc(F)c3)nc3ccccc3c2O)cc1	6.25 (≈ 14.9 µM)	<10 mm	> 100	<10 mm	50 (≈ 119 µM)	0	22 mm	50 (≈ 119 µM)	50 (≈ 119 µM)	<10 mm
Fc1ccc(-c2nc3ccccc3c3oc(NCc4ccccc4)nc23)cc1	6.25 (≈ 16.9 µM)	21 mm	10 (≈ 27.1 µM)	24 mm	6.25 (≈ 16.9 µM)	95	24 mm	6.25 (≈ 16.9 µM)	6.25 (≈ 16.9 µM)	19 mm
Fc1cccc(-c2nc3ccccc3c3oc(Nc4ccccc4)nc23)c1	6.25 (≈ 17.6 µM)	20 mm	10 (≈ 28.1 µM)	22 mm	6.25 (≈ 17.6 µM)	95	26 mm	6.25 (≈ 17.6 µM)	6.25 (≈ 17.6 µM)	20 mm
Fc1ccc(Nc2nc3c(-c4cccc(F)c4)nc4ccccc4c3o2)cc1	6.25 (≈ 16.7 µM)	22 mm	1 (≈ 2.68 µM)	25 mm	6.25 (≈ 16.7 µM)	99	25 mm	6.25 (≈ 16.7 µM)	6.25 (≈ 16.7 µM)	19 mm
CO[C@H]1/C=C/O[C@@]2(C)Oc3c(C)c(O)c4c(O)c(c(/C=N/N5CCN(C)CC5)c(O)c4c3C2=O)NC(=O)/C(C)=C\C=C\[C@H](C)[C@H](O)[C@@H](C)[C@@H](O)[C@@H](C)[C@H](OC(C)=O)[C@@H]1C [RIFAMPIN]			0.5 (≈ 0.608 µM)			99				
NNC(=O)c1ccncc1 [ISONIAZID]			1.5 (≈ 10.9 µM)			95				
